Assay results as given in ChEMBL document CHEMBL4145531, “Synthesis of novel Chlorin e6-curcumin conjugates as photosensitizers for photodynamic therapy against pancreatic carcinoma” (Eur J Med Chem, 2018).

How the values were obtained:
PANC-1 = assay: Phototoxicity in human PANC1 cells assessed as reduction in cell viability preincubated for 3 hrs followed by 9 J/cm2 laser light irradiation and measured after 72 hrs by MTT assay; format: functional, cell-based; conditions: PANC-1, light or radiation study
Summary of the method: (§1)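 Cells were seeded at 5.0 x 10^3 per well and incubated overnight at 37 °C. AsPC-1 was in RPMI-1640 and MIA PaCa-2/PANC-1 in DMEM, with 10% FBS. Cells took up compound for 3h, then received 660 nm laser light (50 mW, 9 J/cm²).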

[1] = Selectivity index, ratio of IC50 for dark toxicity in human MIAPaCa2 cells to IC50 for phototoxicity in human MIAPaCa2 cells; format: cell-based, MIA PaCa-2; conditions: read-out: Ratio IC50
Summary of the method: (§2)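 The ratio is the dark-toxicity IC50 over the phototoxicity IC50 in the same cell line, both from 72h MTT. The dark arm received no light. The photo arm was irradiated at 660 nm, 50 mW, 9 J/cm² after 3h compound exposure.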

[2] = Dark toxicity in human AsPC1 cells assessed as reduction in cell viability after 72 hrs by MTT assay; format: cell-based
Summary of the method: (§3)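 AsPC-1 cells were grown in RPMI-1640, and MIA PaCa-2 and PANC-1 in DMEM, each with 10% FBS and 1% penicillin/streptomycin. 5.0 x 10^3 cells were seeded and left overnight at 37 °C. They were exposed to 0-300 µM compound for 3h without laser irradiation, then held 72h in the dark at 37 °C, 5% CO₂. Viability was read by MTT.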

[3] = Induction of singlet oxygen production in DMSO assessed as DPBF absorption intensity (reference value: 100%); format: functional
Summary of the method: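 DPBF (50 µM in DMSO) was mixed with 1 µM photosensitizer in the dark. Samples were irradiated at 660 nm, 50 mW, 2 J/cm² for 40 s. Singlet oxygen was read as the decay of normalized DPBF absorbance at 418 nm relative to a DPBF-only control.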

[4] = Selectivity index, ratio of IC50 for dark toxicity in human AsPC1 cells to IC50 for phototoxicity in human AsPC1 cells; format: cell-based; conditions: read-out: Ratio IC50; summary of the method: as §2
[5] = Dark toxicity in human PANC1 cells assessed as reduction in cell viability after 72 hrs by MTT assay; format: cell-based, PANC-1; summary of the method: as §3
[6] = Drug uptake in human AsPC1 cells at 5 uM by FACS analysis; format: ADME, cell-based; conditions: aspc1, 5 µM, TDE = time-dependent effect
Summary of the method: (§4)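 AsPC-1 cells (2 x 10^5) were seeded and kept in the dark at 37 °C for 24h. They were then incubated with 5 µM compound for 30 min to 24h. Cells were harvested by trypsin, washed three times in PBS and resuspended in PBS. Uptake was read as mean fluorescence intensity by FACS.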

[7] = Dark toxicity in human MIAPaCa2 cells assessed as reduction in cell viability after 72 hrs by MTT assay; format: cell-based, MIA PaCa-2; summary of the method: as §3
ASPC1 = assay: Phototoxicity in human AsPC1 cells assessed as reduction in cell viability preincubated for 3 hrs followed by 9 J/cm2 laser light irradiation and measured after 72 hrs by MTT assay; format: functional, cell-based; conditions: ASPC1, light or radiation study; summary of the method: as §1
[8] = Solubility of the compound in 2% DMSO/98% de-ionized water at 16 uM; format: physicochemical; conditions: buffer
MIA PaCa-2 = assay: Phototoxicity in human MIAPaCa2 cells assessed as reduction in cell viability preincubated for 3 hrs followed by 9 J/cm2 laser light irradiation and measured after 72 hrs by MTT assay; format: functional, cell-based; conditions: MIA PaCa-2, light or radiation study; summary of the method: as §1
[9] = Selectivity index, ratio of IC50 for dark toxicity in human PANC1 cells to IC50 for phototoxicity in human PANC1 cells; format: cell-based, PANC-1; conditions: read-out: Ratio IC50; summary of the method: as §2
[10] = Drug uptake in human AsPC1 cells at 5 uM after 3 to 24 hrs by FACS analysis; format: ADME, cell-based; conditions: aspc1, 5 µM; summary of the method: as §4
[11] = Solubility of the compound in 2% DMSO/98% de-ionized water at 8.7 uM; format: physicochemical; conditions: buffer

| Drug uptake [6] | solubility [8] | Drug uptake [10] | solubility [11] | SMILES | IC50 (PANC-1) [µM] | selectivity ratio [1] | IC50 at 72 h [2] [µM] | Activity [3] [%] | selectivity ratio [4] | IC50 at 72 h [5] [µM] | IC50 at 72 h [7] [µM] | IC50 (ASPC1) [µM] | IC50 (MIA PaCa-2) [µM] | selectivity ratio [9] |
| --- | --- | --- | --- | --- | --- | --- | --- | --- | --- | --- | --- | --- | --- | --- |
| Tde | Soluble |  |  | C=Cc1c(C)c2cc3nc(c(CC(=O)O)c4[nH]c(cc5nc(cc1[nH]2)C(C)=C5CC)c(C)c4C(=O)O)C(CCC(=O)O)C3C (stereo unspecified) | 10.1 | 5.61 | 126 | 9.88 | 6.45 | 67 | 89 | 19.5 | 15.8 | 6.6 |
| Tde |  | Active | Soluble | C=Cc1c(C)c2cc3nc(c(CC(=O)OC)c4[nH]c(cc5nc(cc1[nH]2)C(C)=C5CC)c(C)c4C(=O)NCCCNC(=O)CCCC(=O)Oc1ccc(/C=C/C(=O)CC(=O)/C=C/c2ccc(O)c(OC)c2)cc1OC)C(CCC(=O)OC)C3C (stereo unspecified) | 4.58 | 47.6 | > 300 | 7.39 | > 52.3 | > 300 | 200 | 5.74 | 4.2 | > 65.5 |
|  |  |  |  | CN(C)c1ccc2nc3ccc(=[N+](C)C)cc-3sc2c1 |  |  |  | 33.9 |  |  |  |  |  |  |
